Molecules are shown by their SMILES. Several values for one entry are separate records, joined by “and”; a condition that tells them apart may be missing. Identical values can stand only once.

These results are taken from PMC8915191 (Clinical cancer research : an official journal of the …, 2019).

Series [1] can be described thus: HCQ population pharmacokinetics, whole blood concentrations by HPLC-MS/MS. It is filed as in vivo, human. The method in brief:
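HCQ 400 or 600 mg twice daily was given with everolimus, with a draw at each visit plus intensive sampling in a few patients (pre-dose, 15 min, 30 min, 1, 2, 3, 4, 6 h). Heparinized whole blood was stored at −70 °C and spiked with d4-HCQ internal standard. It was acetonitrile/methanol-precipitated and run on LC-MS/MS (positive ESI, MRM 337.275→248.152) in duplicate. The curve was 1–7500 ng/mL (LLOQ 1.0 ng/mL). A 2-compartment first-order-absorption model was fitted.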

The conditions of series [2]: no reference given; cited from earlier work.
The test system of series [3] is patients with advanced RCC. The following applies: human, in vivo, po, 5 weeks.
The subject of series [4] is peripheral blood mononuclear cells. Kind of series: Autophagic vesicles in serial PBMC by quantitative electron microscopy. The series is classed as in vivo, human. Particulars: after one week of everolimus alone; 11 patients. The method in brief: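 Cancer patients took everolimus 10 mg alone for one week, then HCQ 400 or 600 mg twice daily was added. Serial PBMC were collected before treatment, after one cycle and after two cycles (one week of everolimus alone; one month combined) in a limited number of patients (3 at 400 mg, 8 at 600 mg). PBMC were fixed for quantitative EM of autophagic vesicles.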

Series [5] has as its system advanced clear cell renal carcinoma (ccRCC). The following applies: cited from earlier work.
Another series has as its system mTOR. Particulars: cited from earlier work.
Where [6] appears, read: 2-compartment population PK model, 27 patients, oral HCQ.
Setting [7] is: 1000 bootstrap runs, population PK model.

With `CCN(CCO)CCCC(C)Nc1ccnc2cc(Cl)ccc12` (stereo not drawn) [HCQ, Hydroxychloroquine], in series [1] (setting [6]), the “Cl/F, apparent oral clearance, Model estimate” value was 7.98 L/h; the “Q, intercompartmental clearance, Model estimate” value was 14.98 L/h; the “V2/F, apparent peripheral volume of distribution, Model estimate” value is listed as 3604.83 L. Further, in series [1] (2-compartment population PK model, 163 blood samples from 27 patients, oral HCQ), the “Ka, absorption rate constant, Model estimate” value was 0.93 h. In series [1] (setting [7]), the “Cl/F, apparent oral clearance, Bootstrap Estimate” value is 8.00 L/h; the “Ka, absorption rate constant, Bootstrap Estimate” value is 1.00 h; the “Q, intercompartmental clearance, Bootstrap Estimate” value is given as 15.02 L/h; the “V2/F, apparent peripheral volume of distribution, Bootstrap Estimate” value is 3598.91 L. Further, the Vd/F (as a rule, the volume of distribution divided by bioavailability) in series [1] (human, whole blood, po) was 600 L. Also, the Plasma protein binding result in series [2] was “not extensively bound to plasma proteins”. For the same compound, in series [3], the “Recommended phase II dose (RP2D) of HCQ” value came to 600 mg.
In the case of `CO[C@H]1C[C@@H]2CC[C@@H](C)[C@@](O)(O2)C(=O)C(=O)N2CCCC[C@H]2C(=O)O[C@H]([C@H](C)C[C@@H]2CC[C@@H](OCCO)[C@H](OC)C2)CC(=O)[C@H](C)/C=C(\C)[C@@H](O)[C@@H](OC)C(=O)[C@H](C)C[C@H](C)/C=C/C=C/C=C/1C` [everolimus, Everolimus], the “Drug-induced change in autophagic vesicles in PBMC” value in series [4] is “no significant drug-induced changes”. Besides, the “Hazard ratio for PFS, everolimus versus placebo” value in series [5] (95% CI 0.22–0.40, p<0·0001) is listed as 0.30. For the same compound, in series [5], the “Median PFS, everolimus alone, CHECKMATE 025” value is on record as 4.6 months; the “Median PFS, everolimus alone, METEOR” value is listed as 3.8 months; the “Response rate, everolimus single agent” value is 1%. The “Median PFS, everolimus alone, RECORD-1” value in series [5] (everolimus 10 mg daily after TKI progression) is 4.01 months and 4 months.
Turning to `CO[C@H]1C[C@@H]2CC[C@@H](C)[C@@](O)(O2)C(=O)C(=O)N2CCCC[C@H]2C(=O)O[C@H]([C@H](C)C[C@@H]2CC[C@@H](OC(=O)C(C)(CO)CO)[C@H](OC)C2)CC(=O)[C@H](C)/C=C(\C)[C@@H](O)[C@@H](OC)C(=O)[C@H](C)C[C@H](C)/C=C/C=C/C=C/1C` [temsirolimus], in the series with mTOR, the “mTOR inhibition in PBMC” value is “sustained mTOR inhibition”.
